Screens deposited in PubChem by several laboratories.
MPTP inh: inhibitors of mitochondrial permeability transition pore | isolated mouse mitochondria, Ca2+ swelling absorbance, 30 min | inhibition, % at 10 µM | hit rate 1.4% among 360,000 | AID 602449;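 active means inhibition of 50% or more, scaled per plate between neutral and stimulator controls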;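 further: 0% = DMSO wells given calcium and 100% = 1 mM EGTA wells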
ADAM10 inh: inhibitors of human ADAM10. O14672. recombinant ADAM10, EDANS/DABCYL FRET peptide cleavage, 3 h. inhibition, % at 7 µM. hit rate 0.62% among 370,000;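 active means inhibition above a per-campaign cutoff equal to the mean of compounds falling between control-based bounds plus 3 SD, cut at about 20% in these data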;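 further: 0% = DMSO wells while the 100% control is not disclosed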
SKN-1 inh: C. elegans SKN-1 inhibition | C. elegans VP596 Pgst-4::GFP/RFP ratio, acrylamide-induced, 24 h | inhibition, % at 21.8 µM | hit rate 0.49% among 360,000;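 active means interference check ratio from 0.5 to 1.5 plus GFP to RFP signal ratio inhibition reaching or exceeding a fixed threshold, cut at about 30% in these data, passing the limit was not always enough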
ADAM17 inh: inhibits human ADAM17; recombinant ADAM17, EDANS/DABCYL FRET peptide cleavage; inhibition, % at 6.95 µM; P78536; hit rate 0.83% among 370,000; AID 720648;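 active means inhibition above the mean of compounds lying between control limits plus 3 SD, set per campaign, cut at about 8.5% in these data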;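 further: 0% = DMSO-only wells as the low control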
Target sequence (P78536 215-824 limits assumed): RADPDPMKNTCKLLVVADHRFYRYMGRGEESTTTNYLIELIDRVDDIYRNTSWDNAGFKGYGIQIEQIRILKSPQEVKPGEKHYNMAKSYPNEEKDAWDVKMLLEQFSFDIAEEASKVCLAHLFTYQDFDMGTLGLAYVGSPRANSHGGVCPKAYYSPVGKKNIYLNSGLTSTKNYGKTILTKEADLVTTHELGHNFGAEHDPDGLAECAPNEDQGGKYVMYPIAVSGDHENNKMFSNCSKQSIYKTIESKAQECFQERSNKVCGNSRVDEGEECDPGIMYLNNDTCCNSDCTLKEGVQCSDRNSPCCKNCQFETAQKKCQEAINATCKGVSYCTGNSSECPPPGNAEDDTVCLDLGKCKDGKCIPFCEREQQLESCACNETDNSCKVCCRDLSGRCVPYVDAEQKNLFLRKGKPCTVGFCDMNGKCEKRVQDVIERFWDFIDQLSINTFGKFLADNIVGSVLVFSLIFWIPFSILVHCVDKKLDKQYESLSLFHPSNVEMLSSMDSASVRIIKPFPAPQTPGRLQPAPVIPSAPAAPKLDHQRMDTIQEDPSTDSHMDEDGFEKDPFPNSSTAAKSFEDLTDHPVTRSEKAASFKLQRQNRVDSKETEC
NR3A LBD binder: modulators (binders) of human NR3A ligand-binding domain. NR3A LBD differential scanning fluorimetry, Tm shift; 0% = protein alone, 100% = glycine-bound protein. Tm shift relative to glycine control, % at 25 µM. hit rate 2.5% among 340,000. AID 1259313;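 active means melting temperature shift of at least 10% of the positive control shift, at one fixed dose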
MT1-MMP act inh: blocks activation of human MT1-MMP; hit rate 0.061% among 360,000; P50281; GFP/RFP ratio change, % at 20 µM; HT1080 RFP-PRO-GFP cells, GFP/RFP ratio fluorescence, overnight; percent of plate control window, DMSO zero;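 active means GFP/RFP ratio change of at least 30% with cell ATP level not reduced by more than half and red fluorescence within 50% of control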
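Assay system: HT1080 RFP-PRO-GFP cells. Benchmarks: DMSO vehicle wells and RFP-L50D-GFP reporter cell wells. Times: overnight cell settling, then overnight compound exposure, 37 °C, 5% CO2. Compound: 20 µM single dose, 1% DMSO. Read-out basis: GFP/RFP fluorescence ratio.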
* hit, by the source's call; i = inactive; . = no result shown. Sampled rows, rich in hits. Any-hit rate of the full collection: about 4.7%.

SMILES	MPTP inh	ADAM10 inh	SKN-1 inh	ADAM17 inh	NR3A LBD binder	MT1-MMP act inh
Cc1nnc(NC(=O)c2ccc(S(=O)(=O)N3CC(C)OC(C)C3)cc2)o1 (centres undefined)	-2	-6	2	4	1	-5
CCC1CCCCN1CCNS(=O)(=O)c1ccc2c(c1)oc(=O)n2C (centres undefined)	0	-10	10	0	14*	3
C=CCc1cccc(CNc2nc3ccccc3n2C(C)C)c1O	15	18	8	7	11*	7
COc1ccc(C(=O)Nc2ccc(N3CCCCC3)cc2)cc1Br	1	-7	2	1	10*	5
C/C(=N\Nc1ccc([N+](=O)[O-])cc1)c1ccc2c(c1)OCO2	33	0	4	1	23*	-17
COc1ccc2oc(C(F)(F)C(F)(F)F)cc(=O)c2c1	1	-4	14	-2	10	6
CCOC(=O)CC(=O)CSc1nc(N)c(C#N)c(-c2ccc(Cl)cc2)c1C#N	0	-4	5	0	16*	6
CCc1ccc(C(=O)Nc2ccc3nc(C)ccc3c2)cc1	1	-4	44*	1	1	5
COc1ccccc1NC(=O)CNC(=O)c1ccccc1	-2	9	25	0	-1	-2
Oc1ccc(-c2cccc(-c3ccc(O)cc3)n2)cc1	6	9	17	6	14*	0
COc1ccc(OCc2nc3c4c(ncn3n2)-c2ccccc2CC42CCCC2)cc1	35	0	7	-5	4	2
COCCCNC(=O)c1ccccc1SC	-1	-2	0	-4	13*	0
Cn1nnc(NC(=O)c2ccc3ccccc3c2)n1	-1	-11	-11	-7	-1	0
CCCCOc1ccc(N2CC(C(=O)NCc3ccco3)CC2=O)cc1 (centres undefined)	2	1	4	-2	1	1
COc1cccc(C(=O)/C=C/Nc2ccc(S(=O)(=O)Nc3ccc(C(C)=O)cc3)cc2)c1	1	-6	-5	-4	24*	2
c1ccc(CCn2nnnc2C(c2cccs2)N2CCN(Cc3ccc4c(c3)OCO4)CC2)cc1 (centres undefined)	-1	15	12	1	2	-9
CC(C)[C@@H](CO)N(Cc1cn(Cc2ccccc2)nn1)S(=O)(=O)c1ccccc1Br	.	0	.	-3	.	.
O=C(COC(=O)c1cc(S(=O)(=O)N2CCOCC2)c(Cl)cc1Cl)NC1CC1	0	-2	-6	-2	0	-5
CC(C)Oc1ccc(/C=N/NC(=O)c2nnn(-c3nonc3N)c2CN(C)c2ccccc2)cc1	-2	13	10	7	11*	1
Cc1nnc(NC(=O)CCn2c(=O)oc3ccc(Cl)cc32)s1	1	-4	2	0	-1	0
Cc1ccc(NC(=O)Nc2cccs2)cc1	-6	6	11	-3	11*	1
CCCNC(=O)c1ccc2snnc2c1	0	-10	36*	5	-3	-2
O=C1C=C(c2ccc3cc[nH]c3c2)C[C@@H](c2ccc3c(c2)OCO3)C1	2	.	14	.	21*	2
CC(=O)Nc1ccc(S(=O)(=O)NC2=C(N3CCN(c4ccc(F)cc4)CC3)C(=O)c3ccccc3C2=O)cc1	-2	-11	-9	-2	16*	-1
O=C(Nc1cccnc1)c1ccc(NC(=O)c2ccco2)cc1	2	0	-22	2	5	-5
S=C(NCc1ccncc1)Nc1cccc(Cl)c1	4	-8	-5	-3	1	-1
COC(=O)[C@H](CC(C)C)N(CCc1cn(Cc2ccc(C)cc2)nn1)S(=O)(=O)c1ccccc1Br	.	12	.	6	.	.
Cc1cc(NC(=O)c2ccc(F)cc2)n(-c2ccccn2)n1	1	0	5	-2	-2	2
CSc1c(C#N)c(N)c(C#N)c2c1COC(C)(C)C2	-3	-476	41*	-155	-3	-2
CC(=O)Nc1cccc(/C(C)=N/Nc2nc3ccccc3s2)c1	-1	2	-5	4	31*	10
